Activity and IC50 data for 13 compounds are collected here from ChEMBL document CHEMBL6177917, “Synthesis and evaluation of tetrahydropyrrolo[1,2-a]quinolin-1(2H)-ones as new tubulin polymerization inhibitors” (RSC Med Chem, 2025).

The target in data set [1] is T1, Tubulin (Homo sapiens) (UniProt P68371+Q9H4B7+P0DPH7+P68366+Q13509+Q71U36+P04350+Q3ZCM7+P07437+P68363+Q9BQE3+Q6PEY2+Q13885+Q9BVA1+Q9BUF5). As to the kind of experiment: Destabilization of microtubule network (unknown origin) assessed as decrease in catastrophes frequency measured for 30 min by differential interference contrast microscopic analysis.
Data set [2] relates to HeLa. As to the kind of experiment: Induction of mitotic arrest in human HeLa cells assessed as increase in mitotic index at > 50 uM measured for 12 hrs by phase contrast microscopic analysis. The data set is classed as functional, cell-based.
The target in data set [3] is T1, Tubulin (Homo sapiens). Briefly: Destabilization of microtubule network (unknown origin) assessed as reduction in microtubule growth rate measured for 30 min by differential interference contrast microscopic analysis.
Data set [4] deals with HeLa. Briefly: Induction of mitotic arrest in human HeLa cells assessed as increase in mitotic index at > 200 uM measured for 12 hrs by phase contrast microscopic analysis. The data set is classed as functional, cell-based.
Data set [5] deals with MCF7. Briefly: Induction of mitotic arrest in human MCF7 cells assessed as increase in mitotic index at > 200 uM measured for 12 hrs by phase contrast microscopic analysis. It is filed as functional, cell-based.
Data set [6] has as its system A549. Briefly: Cytotoxicity against human A549 cells assessed as reduction in cell proliferation incubated for 72 hrs by MTT assay. It is filed as toxicity, cell-based. The conditions noted are these: a549, 72 h. The procedure, abridged:
(§1)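 Cells were seeded at 2500 per well in DMEM/F12 and left 24 h at 37 °C in 5% CO2 before treatment. Compounds came from DMSO stocks and were given at final 100–0.045 μM, eight dilutions, in triplicate, for 72 h. MTT (up to 0.5 mg/mL) was then added for 1.5 h and formazan dissolved in DMSO was read at 565 nm. Signal was normalized to untreated cells and IC50 calculated.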
(In general: Tetrazolium dyes change colour on reduction, which living cells bring about.)

The subject of data set [7] is MCF7. Briefly: Induction of mitotic arrest in human MCF7 cells assessed as increase in mitotic index at > 50 uM measured for 12 hrs by phase contrast microscopic analysis. The data set is classed as functional, cell-based.
In data set [8] the test system is A549. As to the kind of experiment: Induction of cell cycle arrest in human A549 cells assessed as accumulation of cells at G2/M phase incubated for 24 hrs by PI staining based flow cytometry analysis. The data set is classed as functional. The conditions noted are these: for IC50: A549, 24 h. The procedure, abridged:
(§2)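 A549 cells were grown 48 h, then given compound or DMSO for 24 h, with nocodazole as control. Cells were fixed in 70% ice-cold ethanol overnight and stained with 30 μg/mL propidium iodide. DNA content was read by flow cytometry, with linear gates for G0/G1, S and G2/M. Mean ± s.d. of 2–3 independent experiments; G2/M versus DMSO tested by Dunnett's test.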
In general terms: A flow cytometer gives signals particle by particle.

Data set [9] has as its system A549. Briefly: Induction of cell cycle arrest in human A549 cells assessed as accumulation of cells at G2/M phase at 66 uM incubated for 24 hrs by PI staining based flow cytometric analysis. It is filed as functional. The procedure, abridged: as §2
For data set [10], the system named is A549. As to the kind of experiment: Induction of mitotic arrest in human A549 cells assessed as increase in mitotic index at > 50 uM measured for 12 hrs by phase contrast microscopic analysis. The data set is classed as functional, cell-based.
The test system of data set [11] is A549. Briefly: Induction of mitotic arrest in human A549 cells assessed as increase in mitotic index at > 200 uM measured for 12 hrs by phase contrast microscopic analysis. It is filed as functional, cell-based.
Data set [12] has as its system A549. Briefly: Induction of cell cycle arrest in human A549 cells assessed as accumulation of cells at G2/M phase at > 22 uM incubated for 24 hrs by PI staining based flow cytometric analysis. It is filed as functional. The procedure, abridged: as §2
The subject of data set [13] is A549. Briefly: Induction of cell cycle arrest in human A549 cells assessed as accumulation of cells at S phase incubated for 24 hrs by PI staining based flow cytometry analysis. The data set is classed as functional. The conditions noted are these: dose <= 64.0 µM. The procedure, abridged: as §2
Data set [14] in a line: Cytotoxicity against HEK293T cells assessed as reduction in cell proliferation incubated for 72 hrs by MTT assay. The data set is classed as toxicity, cell-based, HEK293. The conditions noted are these: human. The procedure, abridged:
as §1

In data set [15] the test system is Tubulin (Bos taurus). Briefly: Destabilization of microtubule network of purified bovine brain tubulin in vitro assessed as decrease in catastrophes frequency at 25 uM measured for 30 min by differential interference contrast microscopic analysis.
In data set [16] the test system is Tubulin (Bos taurus). As to the kind of experiment: Destabilization of microtubule network of purified bovine brain tubulin in vitro assessed as decrease in microtubule growth rate at 25 uM measured for 30 min by differential interference contrast microscopic analysis relative to control. Further details: scale not given: the % may be the effect or the level left.

Data set [17] relates to Tubulin (Bos taurus). As to the kind of experiment: Displacement of CPZ from tubulin (bovine brain) assessed as decrease in fluorescence intensity incubated for 1 hr by fluorescence based analysis. The conditions noted are these: dose 100.0 µM.
For data set [18], the system named is A549. Briefly: Induction of cell cycle arrest in human A549 cells assessed as accumulation of cells at G0/G1 phase incubated for 24 hrs by PI staining based flow cytometry analysis. The data set is classed as functional. The conditions noted are these: dose <= 64.0 µM. The procedure, abridged: as §2
In data set [19] the test system is A549. Briefly: Induction of cell cycle arrest in human A549 cells assessed as accumulation of cells at G2/M phase at 200 uM incubated for 24 hrs by PI staining based flow cytometric analysis. It is filed as functional. The procedure, abridged: as §2
Data set [20] has as its system A549. As to the kind of experiment: Induction of cell cycle arrest in human A549 cells assessed as accumulation of cells at G2/M phase at 116 uM incubated for 24 hrs by PI staining based flow cytometric analysis. The data set is classed as functional. The procedure, abridged: as §2
The target in data set [21] is T1, Tubulin (Homo sapiens). As to the kind of experiment: Destabilization of microtubule network (unknown origin) assessed as effect on microtubule growth rate measured for 30 min by differential interference contrast microscopic analysis.
Data set [22] deals with A549. Briefly: Induction of cell cycle arrest in human A549 cells assessed as accumulation of cells at G2/M phase up to 200 uM incubated for 24 hrs by PI staining based flow cytometric analysis. The data set is classed as functional. The procedure, abridged: as §2

Activity calls are given as the source filed them. The rule behind the calls is not given here.

For orientation: IC50 means the concentration at which inhibition is half-maximal.

`O=C1CC[C@@H]2C[C@H](c3ccccc3)c3ccccc3N12` (racemic): the result at Tubulin (Homo sapiens) [1], in the data set on HeLa [2], at Tubulin (Homo sapiens) [3], in the data set with HeLa [4], with MCF7 [5] and in the data set on MCF7 [7] was Active. The result in the data set with A549 [9], in the data set with A549 [10], in the data set with A549 [11] and in the data set on A549 [12] was Active. In addition, the Activity entry in the data set on A549 [6] is recorded as “Toxic”. In addition, the IC50 with A549 [8] was 22 µM.

Regarding `O=C1CC[C@@H]2C[C@H](c3cccc(O)c3)c3ccccc3N12` (racemic), the Activity entry with A549 [13] is “Dose-dependent-effect”; in the data set on Tubulin (Bos taurus) [16] it was greater than 50%; in the data set on A549 [8] (dose <= 64.0 µM) it was “Dose-dependent-effect”; in the data set on A549 [18], “Dose-dependent-effect”. The concentration for half-maximal inhibition (IC50) at 72 h in data set [14] amounted to 4.1 µM. Moreover, the outcome in the data set with Tubulin (Bos taurus) [15] and with Tubulin (Bos taurus) [17] was Active. The 50% inhibitory concentration (IC50) in the data set with A549 [8] was 5.9 µM.

As to `O=C1CCC(/C=C/c2ccccc2)N1c1ccccc1` (racemic), the result on Tubulin (Homo sapiens) [1], at Tubulin (Homo sapiens) [3], with HeLa [4], in the data set with MCF7 [5], in the data set with A549 [19] and in the data set on A549 [20] was Active. Besides, in the data set with A549 [11], the outcome was Active. The Activity entry in the data set on A549 [6] is given as “Toxic”. Further, in the data set with A549 [8], the IC50 stood at 82 µM.

For the compound `CC(C)(C)c1ccc(N2C(=O)CCC2/C=C/c2ccccc2)cc1` (racemic), at Tubulin (Homo sapiens) [21], the Activity result is “No effect”.

For `COc1cc(N2C(=O)CCC2c2ccc(Br)cc2)cc(OC)c1OC` (racemic), at Tubulin (Homo sapiens) [1], the result was inactive. In addition, on Tubulin (Homo sapiens) [21], the Activity entry was “No effect”.

Consider `COc1ccc(C2CCC(=O)N2c2cc(OC)c(OC)c(OC)c2)cc1OC` (racemic), for which the outcome on Tubulin (Homo sapiens) [1] was inactive. Also, the Activity entry at Tubulin (Homo sapiens) [21] was “No effect”.

Take `COc1ccc(C2CCC(=O)N2c2cccc3[nH]ccc23)cc1OC` (racemic): at Tubulin (Homo sapiens) [21], the Activity result is “No effect”.

`COc1ccc(N2C(=O)CCC2/C=C/c2ccc(C)cc2)cc1OC` (racemic): the outcome in the data set with A549 [22] was inactive. At Tubulin (Homo sapiens) [21], the result was Active.

On to `COc1ccc(N2C(=O)CCC2c2ccc(OC)c(OC)c2)cc1` (racemic), for which the result at Tubulin (Homo sapiens) [21] was Active.

For `Cc1ccc(/C=C/C2CCC(=O)N2c2ccccc2)cc1` (racemic), the result in the data set with A549 [22] was inactive. Besides, the result at Tubulin (Homo sapiens) [21] was Active.

As to `Cc1ccc([C@H]2C[C@H]3CCC(=O)N3c3ccccc32)cc1` (racemic), the result at Tubulin (Homo sapiens) [21] was Active. Moreover, the result with A549 [9] was inactive.

Take `Cc1ccccc1C1CCC(=O)N1c1ccc([N+](=O)[O-])cc1` (racemic): the Activity entry on Tubulin (Homo sapiens) [21] is “No effect”.

With `O=C1CCC(c2c3ccccc3cc3ccccc23)N1c1ccc(C(F)(F)F)cc1` (racemic), the Activity result on Tubulin (Homo sapiens) [21] was “No effect”.
